Data set [1] is described as follows: Inhibition of bovine trypsin. More on the design: species or system Bos taurus. Summed up:
(§1)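 Fluorogenic kinetic assay. Protease and inhibitor preincubated at RT for 30 min before substrate was added. Read at ex 355/em 480 nm every 30 s for 1 h. Initial rates were taken by linear regression, and fractional activity was the inhibited rate over the uninhibited blank rate.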

A short description of data set [2]: Inhibition of trypsin. An outline of the steps: as §1
The target in a further data set is Coagulation factor XI (Homo sapiens, UniProt P03951). In words: Inhibition of factor 11a. An outline of the steps: as §1
Chain of Coagulation factor XI (P03951 19-387 limits assumed): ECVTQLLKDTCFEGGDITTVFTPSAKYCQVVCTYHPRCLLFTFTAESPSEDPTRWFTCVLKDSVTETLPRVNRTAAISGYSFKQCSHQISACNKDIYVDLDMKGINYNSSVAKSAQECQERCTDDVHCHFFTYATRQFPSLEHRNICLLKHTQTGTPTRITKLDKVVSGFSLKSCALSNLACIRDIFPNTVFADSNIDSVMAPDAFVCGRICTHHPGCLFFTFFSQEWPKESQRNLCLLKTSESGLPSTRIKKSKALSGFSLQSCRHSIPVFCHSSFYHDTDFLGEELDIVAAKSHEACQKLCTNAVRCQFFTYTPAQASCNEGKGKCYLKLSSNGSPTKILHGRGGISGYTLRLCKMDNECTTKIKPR
Chain of Coagulation factor XI (P03951 388-625 limits assumed): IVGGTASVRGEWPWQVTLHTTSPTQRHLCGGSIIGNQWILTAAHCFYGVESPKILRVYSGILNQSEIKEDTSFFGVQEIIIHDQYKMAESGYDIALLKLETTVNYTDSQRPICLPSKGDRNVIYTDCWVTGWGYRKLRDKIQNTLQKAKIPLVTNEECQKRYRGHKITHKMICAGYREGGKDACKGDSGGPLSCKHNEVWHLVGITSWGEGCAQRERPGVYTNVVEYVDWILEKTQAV
Data set [3] can be described thus: Inhibition of human kallikrein. Summed up:
as §1

The next data set deals with Plasminogen (Homo sapiens, UniProt P00747). The experiment in a line: Inhibition of plasmin. Summed up: as §1
Chain of Plasminogen (P00747 97-580 limits assumed): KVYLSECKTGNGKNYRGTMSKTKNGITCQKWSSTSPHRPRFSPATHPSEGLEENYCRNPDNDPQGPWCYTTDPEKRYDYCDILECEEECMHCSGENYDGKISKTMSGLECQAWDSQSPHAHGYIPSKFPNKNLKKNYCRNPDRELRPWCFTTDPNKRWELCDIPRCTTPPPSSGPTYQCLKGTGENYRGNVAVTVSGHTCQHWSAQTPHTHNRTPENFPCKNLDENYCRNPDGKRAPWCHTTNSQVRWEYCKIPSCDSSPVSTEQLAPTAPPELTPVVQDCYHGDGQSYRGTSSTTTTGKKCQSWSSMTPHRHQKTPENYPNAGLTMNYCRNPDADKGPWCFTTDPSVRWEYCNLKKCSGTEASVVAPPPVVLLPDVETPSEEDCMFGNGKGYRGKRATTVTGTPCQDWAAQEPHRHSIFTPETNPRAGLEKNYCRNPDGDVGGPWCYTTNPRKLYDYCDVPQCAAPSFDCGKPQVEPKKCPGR
Chain of Plasminogen (P00747 581-810 limits assumed): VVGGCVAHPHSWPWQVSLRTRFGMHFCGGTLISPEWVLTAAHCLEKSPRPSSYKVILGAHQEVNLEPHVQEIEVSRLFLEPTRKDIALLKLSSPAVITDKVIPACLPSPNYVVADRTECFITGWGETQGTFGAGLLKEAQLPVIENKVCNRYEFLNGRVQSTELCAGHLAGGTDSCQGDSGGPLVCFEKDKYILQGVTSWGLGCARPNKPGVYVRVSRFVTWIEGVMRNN
Data set [4] can be described thus: Inhibition of chymotrypsin. Summed up:
as §1

The target of data set [5] is T1, Tissue-type plasminogen activator (Homo sapiens, UniProt P00750). In words: Inhibition of human tissue plasminogen activator. An outline of the steps:
as §1
Target sequence in this assay (P00750 whole entry): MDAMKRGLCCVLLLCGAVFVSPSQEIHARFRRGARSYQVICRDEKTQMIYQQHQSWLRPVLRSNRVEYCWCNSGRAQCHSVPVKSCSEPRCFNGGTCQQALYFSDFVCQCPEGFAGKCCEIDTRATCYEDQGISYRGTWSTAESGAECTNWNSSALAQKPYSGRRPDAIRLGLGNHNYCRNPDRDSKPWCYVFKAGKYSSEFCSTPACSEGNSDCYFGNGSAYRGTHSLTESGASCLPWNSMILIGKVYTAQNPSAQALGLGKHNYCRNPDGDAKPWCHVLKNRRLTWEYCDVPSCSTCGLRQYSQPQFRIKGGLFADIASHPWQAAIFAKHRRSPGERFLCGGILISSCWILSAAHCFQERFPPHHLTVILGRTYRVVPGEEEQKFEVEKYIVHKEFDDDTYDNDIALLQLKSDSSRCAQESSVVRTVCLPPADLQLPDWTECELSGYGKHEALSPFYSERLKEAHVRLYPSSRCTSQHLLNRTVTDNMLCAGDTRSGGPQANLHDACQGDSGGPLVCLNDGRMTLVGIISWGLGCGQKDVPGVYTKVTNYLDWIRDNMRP

For data set [6], the target named is T2, Prothrombin (Homo sapiens, UniProt P00734). The experiment in a line: Inhibition of thrombin. Summed up: as §1
Data set [7] addresses T3, Urokinase-type plasminogen activator (Homo sapiens, UniProt P00749). In words: Inhibition of human LMW urokinase. An outline of the steps:
as §1

Data set [8] can be described thus: Toxicity in Thamnocephalus platyurus after 24 hrs by acute toxicity assay. The format is organism-based. The following applies: in vivo. Summed up: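 Thamnocephalus platyurus instar II–III larvae hatched from cysts were exposed in multiwell plates for 24 h to six concentrations from 0.1 to 100 µM of highly purified compound, with 20–30 animals per concentration. LC50 was obtained by nonlinear regression.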

In data set [9] the target is T1, Tissue-type plasminogen activator. In words: Inhibition of human tissue plasminogen activator at < 2.5 uM. Summed up: as §1
Target sequence in this assay (P00750 36-562 limits assumed): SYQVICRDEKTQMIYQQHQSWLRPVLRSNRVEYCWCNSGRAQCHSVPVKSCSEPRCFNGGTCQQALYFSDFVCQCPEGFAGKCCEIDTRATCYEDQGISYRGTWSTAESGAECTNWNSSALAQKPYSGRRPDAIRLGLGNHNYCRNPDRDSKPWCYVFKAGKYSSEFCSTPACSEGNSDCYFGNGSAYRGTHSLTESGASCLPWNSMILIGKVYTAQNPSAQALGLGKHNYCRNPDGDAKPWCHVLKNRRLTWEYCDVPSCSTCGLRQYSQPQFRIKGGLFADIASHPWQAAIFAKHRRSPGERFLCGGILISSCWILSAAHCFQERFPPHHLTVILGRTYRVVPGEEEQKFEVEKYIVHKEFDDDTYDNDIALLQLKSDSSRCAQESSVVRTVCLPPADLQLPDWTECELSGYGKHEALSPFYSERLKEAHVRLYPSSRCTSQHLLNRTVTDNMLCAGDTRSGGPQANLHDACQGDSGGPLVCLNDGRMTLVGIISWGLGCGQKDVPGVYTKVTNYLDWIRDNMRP
Data set [10] has as its target T2, Prothrombin. In words: Inhibition of thrombin at < 2.5 uM. An outline of the steps: as §1
Data set [11] addresses T3, Urokinase-type plasminogen activator. The experiment in a line: Inhibition of human LMW urokinase at < 2.5 uM. Summed up:
as §1

Structures are written as SMILES. Active and inactive are the calls of the source. The calls are words filed in the database; no cut-off is given here. Where only a bound is given, the exact number is not on record here.

One may read the IC50 as the concentration that gives 50% inhibition. A high value points to weaker potency in that assay. For the compound `CC(C)C[C@@H](NC(=O)[C@H](O)COS(=O)(=O)O)C(=O)N[C@@H]1C(=O)N[C@@H](CCCNC(=N)N)C(=O)N[C@H]2CC[C@@H](O)N(C2=O)[C@@H](CC(C)C)C(=O)N(C)[C@@H](Cc2ccc(O)cc2)C(=O)N[C@@H](C(C)C)C(=O)O[C@@H]1C`, the IC50 in [1] stood at 10 nM.

The LC50 is the concentration that kills 50% of the test population. Regarding `CCCCCC(=O)N[C@@H](CCC(=O)O)C(=O)N[C@@H]1C(=O)N[C@@H](CCCNC(=N)N)C(=O)N[C@H]2CC[C@@H](O)N(C2=O)[C@@H](Cc2ccccc2)C(=O)N(C)[C@@H](Cc2ccc(O)cc2)C(=O)N[C@@H](C(C)C)C(=O)O[C@@H]1C` [CYANOPEPTOLIN 1020], the IC50 in [2] is 0.67 nM; against Coagulation factor XI, 3.9 nM; in data set [3], 4.5 nM; against Plasminogen, 490 nM; in data set [4], 1800 nM; in data set [5], more than 2500 nM. The IC50 was more than 2500 nM on Prothrombin [6] and more than 605000 nM in data set [7]. For the same compound, the LC50 at 24 h in data set [8] amounted to 8800 nM. The inhibition entry (in data set [9]; on Prothrombin [10]; in [11]) was “inactive” throughout.

Source of the values: ChEMBL document CHEMBL1177870, “Multiple toxin production in the cyanobacterium microcystis: isolation of the toxic protease inhibitor cyanopeptolin 1020” (J Nat Prod, 2010).
